In ChEMBL document CHEMBL1151786, “Triphenylmethylamides (TPMAs): Structure-activity relationship of compounds that induce apoptosis in melanoma cells” (Bioorg Med Chem Lett, 2008):
In brackets after ≈: the same amount, converted by molar mass. Activity calls are given as the source filed them. No cut-off for these calls is given here.

Columns and labels:
[1] = tested on: UACC-62; experiment: Growth inhibition of human UACC62 cells after 72 hrs by SRB assay; assay type: functional, cell-based; settings: UACC-62, 72 h
Summary of the method: (§1)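 Melanoma cells were exposed to a range of compound concentrations for 72 h. Growth inhibition was read as biomass by sulforhodamine B staining. IC50 is the average of three separate occasions, given with standard deviation, from dose–response curves.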

[2] = tested on: SK-MEL-5; experiment: Growth inhibition of human SK-MEL-5 cells after 72 hrs by SRB assay; assay type: functional, cell-based; settings: SK-MEL-5, 72 h; summary of the method: as §1
[3] = tested on: HL-60; experiment: Cell cycle arrest in human HL60 cells assessed as accumulation at G1 phase at 20 uM after 6 hrs by flow cytometry using propidium iodide staining; assay type: functional, cell-based
Summary of the method: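 HL-60 cells were treated for 6 h with 20 µM compound or with vehicle alone. They were then stained with propidium iodide and analysed by flow cytometry for the percentage of cells in G0/G1, S and G2/M.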

[4] = tested on: MCF7; experiment: Antiproliferative activity against human MCF7 cells after 72 hrs by SRB assay; assay type: functional, cell-based; settings: MCF7, 72 h
Summary of the method: (§2)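 Cancer cell lines were incubated with compound for 72 h. Growth or viability was measured by a method given in the supporting information. IC50 values are averages with standard deviations from three independent experiments.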

[5] = tested on: U-937; experiment: Induction of late apoptosis in human U937 cells at 100 uM after 48 hrs by flow cytometry using FITC-conjugated annexin V and propidium iodide staining relative to control; assay type: functional
Summary of the method: (§3)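 U-937 cells were exposed for 48 h to 100 µM compound or to vehicle. Cells were stained with FITC-conjugated Annexin V to detect phosphatidylserine externalization and with propidium iodide to test membrane integrity, then quantified by flow cytometry. Quadrants were scored, with Annexin V-positive/propidium iodide-negative taken as early apoptotic.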

[6] = tested on: U-937; experiment: Antiproliferative activity against human U937 cells after 72 hrs by SRB assay; assay type: functional, cell-based; settings: U-937, 72 h; summary of the method: as §2
[7] = tested on: HL-60; experiment: Antiproliferative activity against human HL60 cells after 72 hrs by SRB assay; assay type: functional, cell-based; settings: HL-60, 72 h; summary of the method: as §2
[8] = Aqueous solubility in phosphate-buffered saline at pH 7.4; assay type: physicochemical; settings: read-out: Stability
[9] = tested on: PC-12; experiment: Antiproliferative activity against rat PC12 cells after 72 hrs by SRB assay; assay type: functional, cell-based; settings: PC-12, 72 h; summary of the method: as §2
[10] = tested on: U-937; experiment: Induction of apoptosis in human U937 cells assessed as nonviable necrotic cells at 100 uM after 48 hrs by flow cytometry using FITC-conjugated annexin V and propidium iodide staining relative to control; assay type: functional; summary of the method: as §3
[11] = tested on: U-937; experiment: Induction of early apoptosis in human U937 cells at 100 uM after 48 hrs by flow cytometry using FITC-conjugated annexin V and propidium iodide staining relative to control; assay type: functional; summary of the method: as §3
[12] = tested on: U-937; experiment: Induction of apoptosis in human U937 cells assessed as viable cells at 100 uM after 48 hrs by flow cytometry using FITC-conjugated annexin V and propidium iodide staining relative to control; assay type: functional; settings: U-937, 48 h, read-out: Activity; summary of the method: as §3

SMILES | IC50 [2] [µM] | IC50 [1] [µM] | further results
O=C(CC(c1ccccc1)(c1ccccc1)c1ccccc1)NCCc1ccccc1 | 17 | 50 | 
O=C(CCC(c1ccccc1)(c1ccccc1)c1ccccc1)NCCc1ccccc1 | 5.5 | 50 | 
O=C(NCCc1ccccc1)C(c1ccccc1)(c1ccccc1)c1ccc(O)cc1 | 8.1 | 13 | 
O=C(NCCc1ccccc1)C(c1ccccc1)(c1ccccc1)c1ccc(O)c(O)c1 | 4.2 | 2.1 | IC50 [4]: 8.1 µM; Activity [5]: 58.56%; IC50 [6]: 5.9 µM; IC50 [7]: 6.2 µM; solubility [8]: 80 µM (≈ 33.9 µg/mL); IC50 [9]: 85 µM; Activity [10]: 12.79%; Activity [11]: 23.17%; viability at 100 µM [12]: 5.48%; Activity [3]: Active
O=C(NCCc1ccccc1)C(c1ccccc1)(c1ccccc1)c1ccccc1 | 5.8 | 8.3 | IC50 [4]: 7.1 µM; IC50 [6]: 9.5 µM; IC50 [7]: 7.7 µM; IC50 [9]: 31 µM; Activity [3]: Active
COC(=O)[C@@H](Cc1ccccc1)NC(=O)C(c1ccccc1)(c1ccc(OC)cc1)c1ccc(OC)cc1 | 24 | > 100 | 
COC(=O)[C@@H](Cc1ccccc1)NC(=O)C(c1ccccc1)(c1ccccc1)c1cccs1 | 12 | 21 | 
O=C(NCCc1ccccc1)C1(c2ccccc2)c2ccccc2-c2ccccc21 | 20 | 20 | 
COC(=O)[C@@H](Cc1ccccc1)NC(=O)C(c1ccc(OC)cc1)(c1ccc(OC)cc1)c1ccc(OC)cc1 | 49 | > 100 | 
COC(=O)[C@@H](Cc1ccccc1)NC(=O)C1(c2ccccc2)c2ccccc2-c2ccccc21 | 23 | 27 | 
COc1ccc(C(C(=O)NCCc2ccccc2)(c2ccc(OC)cc2)c2ccc(OC)cc2)cc1 | 20 | > 100 | 
COC(=O)[C@@H](Cc1ccccc1)NC(=O)C(c1ccccc1)(c1ccccc1)c1ccc(O)cc1 | 8.1 | 21 | 
O=C(NCCc1ccccc1)C(c1ccccc1)(c1ccccc1)c1cccs1 | 9 | 13 | 
O=C(CCCC(c1ccccc1)(c1ccccc1)c1ccccc1)NCCc1ccccc1 | 5.4 | 26 | Activity [3]: Active
COC(=O)[C@@H](Cc1ccccc1)NC(=O)C(c1ccccc1)(c1ccccc1)c1ccccc1 | 5.7 | 14 | IC50 [4]: 8 µM; IC50 [6]: 7.2 µM; IC50 [7]: 7.3 µM; solubility [8]: 20 µM (≈ 8.99 µg/mL); IC50 [9]: 16 µM; Activity [3]: Active

More lines, main results first:

IC50 [2] [µM] | SMILES | IC50 [1] [µM] | further results
6.1 | COC(=O)[C@@H](Cc1ccccc1)NC(=O)C(c1ccccc1)(c1ccccc1)c1ccc(OC)cc1 | 27 | 
29 | COc1ccc(C(C(=O)NCCc2ccccc2)(c2ccccc2)c2ccccc2)cc1 | 13 | Activity [3]: Active
5.1 | COC(=O)[C@@H](Cc1ccccc1)NC(=O)CC(c1ccccc1)(c1ccccc1)c1ccccc1 | > 100 | 
8.6 | O=C(NCCc1ccccc1)C(c1ccccc1)(c1ccc(O)cc1)c1ccc(O)cc1 | 47 | 
6.7 | COC(=O)[C@@H](Cc1ccccc1)NC(=O)C(c1ccccc1)(c1ccc(O)cc1)c1ccc(O)cc1 | 20 | 
36 | O=C(NCCc1ccccc1)C(c1ccc(O)cc1)(c1ccc(O)cc1)c1ccc(O)cc1 | 71 | 
13 | COC(=O)[C@@H](Cc1ccccc1)NC(=O)C(c1ccc(O)cc1)(c1ccc(O)cc1)c1ccc(O)cc1 | 27 | 
2.5 | COC(=O)[C@@H](Cc1ccccc1)NC(=O)CCC(c1ccccc1)(c1ccccc1)c1ccccc1 | 40 | IC50 [4]: 6.1 µM; IC50 [6]: 6.8 µM; IC50 [7]: 6 µM; IC50 [9]: 74 µM
5.8 | COC(=O)[C@@H](Cc1ccccc1)NC(=O)CCCC(c1ccccc1)(c1ccccc1)c1ccccc1 | 45 | 
14 | COc1ccc(C(C(=O)NCCc2ccccc2)(c2ccccc2)c2ccc(OC)cc2)cc1 | 20 | Activity [3]: Active
